Data on 33 compounds can be found in ChEMBL document CHEMBL1152651, “In vivo and in vitro anti-leishmanial activities of 4-nitro-N-pyrimidin- and N-pyrazin-2-ylbenzenesulfonamides, and N2-(4-nitrophenyl)-N1-propylglycinamide” (Bioorg Med Chem, 2009).

The source made the active and inactive calls. The rule behind the calls is not given here.

The test system of data set [1] is Leishmania infantum. The data set is described as follows: Antileishmanial activity against Leishmania infantum MCAN/ES/92/BCN 83 promastigotes at 100 ug/ml after 48 hrs by resazurin method. It counts as functional. The note with it: for inhibition of growth at 100 µg/mL: MCAN/ES/92/BCN 83, 48 h, read-out: GI. In short, it runs like this: (§1)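 L. infantum MCAN/ES/92/BCN 83 promastigotes (Schneider's medium, 20% heat-inactivated FBS, 26 °C), 2.5 × 10^5 per well. Compounds in DMSO were first screened at 1, 10, 100 µg/mL, then 252 to 1.9 µM for active ones. After 48 h at 26 °C, resazurin was added and fluorescence read (ex 535/em 590 nm) for % growth inhibition. Triplicates; IC50 by least-squares linear regression.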

Data set [2] deals with Leishmania infantum. Kind of data set: Antileishmanial activity against Leishmania infantum MCAN/ES/92/BCN 83 promastigotes after 48 hrs by resazurin method. It counts as functional, organism-based. Put shortly: as §1
For orientation: Resazurin is reduced to fluorescent resorufin, in cell work by metabolically active cells.

Data set [3] concerns J774. Kind of data set: Cytotoxicity against mouse J774 cells after 24 hrs by resazurin reduction test. It counts as cell-based. In short, it runs like this: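 J774 murine macrophages (RPMI 1640, 10% FBS, 37 °C, 5% CO2), 5 × 10^4 cells/well, adhered 24 h. Then exposed to compounds for 24 h. Resazurin added for 3 h; fluorescence read at ex 535/em 590 nm, background subtracted. Each concentration assayed three times.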

The subject of data set [4] is Calf thymus DNA. Kind of data set: Binding affinity to calf thymus DNA assessed as increase in DNA viscosity at 1 to 30 uM by viscometer. It counts as nucleic-acid assay. The settings on record: Bos taurus. Put shortly:
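Ubbelohde viscometer at 25.0 or 37.0 °C. Compounds in DMF/cacodylate buffer (pH 6) 2:10 added to 50 µM CT-DNA in cacodylate buffer; final 1–30 µM. Flow times in triplicate, η = t − t0. Plotted as (η/η0)^1/3 versus the compound/DNA ratio.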

Data set [5] relates to Calf thymus DNA. The data set is described as follows: Binding affinity to calf thymus DNA assessed as melting temperature (Rvb Tm = 53.8 degC). It counts as nucleic-acid assay. The settings on record: Bos taurus.
Data set [6] deals with Nucleic Acid. Kind of data set: Induction of supercoiled Escherichia coli pUC18 DNA cleavage at 6 to 60 uM after 60 mins by agarose gel electrophoresis. It counts as nucleic-acid assay. In short, it runs like this: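 Supercoiled pUC18 plasmid in 0.1 M cacodylate buffer pH 6.0 with compound at 6–60 µM final, 1 h at 37 °C. Analysed by 0.8% agarose gel in 0.5× TBE with ethidium bromide, 80 V, about 2 h.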

Data set [7] has as its system Nucleic Acid. Kind of data set: Induction of Cu2+-dependent DNA cleavage in Escherichia coli pUC18 DNA assessed as degradation of super coiled form at 15 to 30 uM after 60 mins by agarose gel electrophoresis in presence of cupric chloride. It counts as nucleic-acid assay. In short, it runs like this: (§2)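 pUC18 plasmid in 0.1 M cacodylate pH 6.0 with CuCl2 + compound (1:1) at 15–45 µM final, plus ascorbate (50-fold excess over Cu(II)). 1 h at 37 °C. Supercoiled, circular and linear forms resolved on 0.8% agarose/0.5× TBE gel with ethidium bromide, 80 V, about 2 h.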

In data set [8] the test system is Nucleic Acid. The data set is described as follows: Induction of Cu2+-dependent DNA cleavage in Escherichia coli pUC18 DNA assessed as degradation of super coiled form at 45 uM after 60 mins by agarose gel electrophoresis in presence of cupric chloride. It counts as nucleic-acid assay. In short, it runs like this:
as §2

In data set [9] the test system is Mus musculus. Kind of data set: Toxicity in BALB/c mouse assessed as reduction hair loss at 5 mg/kg, ip once daily. The settings on record: in vivo.
The test system of data set [10] is Mus musculus. The data set is described as follows: Toxicity in BALB/c mouse assessed as reduction in body weight at 5 mg/kg, ip once daily. The note with it: in vivo.
Data set [11] concerns Leishmania infantum. Kind of data set: Antileishmanial activity against Leishmania infantum MCAN/ES/92/BCN 83 promastigotes-infected in BALB/c mouse assessed as reduction of parasite burden in liver at 5 mg/kg, ip once daily for 10 days by limit dilution assay relative to control. Further details: scale not given: the % may be the effect or the level left. The settings on record: route intraperitoneal.

In data set [12] the test system is Leishmania infantum. Kind of data set: Antileishmanial activity against Leishmania infantum MCAN/ES/92/BCN 83 promastigotes-infected in BALB/c mouse assessed as reduction of parasite burden in spleen at 5 mg/kg, ip once daily for 10 days by limit dilution assay relative to control. Further details: scale not given: the % may be the effect or the level left. The settings on record: route intraperitoneal.

Where [13] appears, read: Leishmania infantum, MCAN/ES/92/BCN 83, 48 h, read-out: IC50.
[14] abbreviates: Mus musculus, J774, 24 h, read-out: IC50.

On to `CCCNC(=O)CNc1ccc([N+](=O)[O-])cc1`, for which, in [1], the inhibition of growth at 100 µg/mL is 85%. The values for the IC50 in data set [2] (setting [13]) and in data set [3] (setting [14]) were 156 µM and more than 256 µM, respectively. The outcome in data set [4], in data set [6] and in data set [7] was inactive. In [5], the Tm worked out at 54 °C. For the same compound, in data set [8], the result was Active. The Activity entry in data set [9] is “Non-toxic”; in data set [10], “Non-toxic”; in [11], 97.95%; in data set [12] it was 99.89%.
Consider `Cc1csc(NS(=O)(=O)c2ccc([N+](=O)[O-])cc2)n1`, for which the inhibition of growth at 100 µg/mL in [1] is 55.6%. For the same compound, the 50% inhibitory concentration (IC50) (usually the midpoint of a concentration-inhibition curve) in data set [2] (setting [13]) is more than 256 µM.
As to `Cc1cc(C)nc(NS(=O)(=O)c2ccc([N+](=O)[O-])cc2)n1`, in [1], the inhibition of growth at 100 µg/mL was found to be 33.3%. In addition, in [2] (setting [13]), the IC50 is more than 256 µM.
For the compound `O=[N+]([O-])c1ccc(S(=O)(=O)Nc2ncccn2)cc1`, the inhibition of growth at 100 µg/mL in data set [1] was 92.7%. Further, the concentration for half-maximal inhibition (IC50) in data set [2] (setting [13]) was 100 µM; in [3] (setting [14]), more than 256 µM. Also, the outcome in data set [4], in [6] and in data set [7] was inactive. The Tm in data set [5] was 54.2 °C. Besides, the result in [8] was Active. Besides, the Activity result in data set [9] was “Non-toxic”; in data set [10], “Non-toxic”; in [11], 97.58%; in data set [12], 99.82%.
As for `O=[N+]([O-])c1ccc(S(=O)(=O)Nc2cnccn2)cc1`, the inhibition of growth at 100 µg/mL in data set [1] worked out at 90.8%. For the same compound, the IC50 was 66.2 µM in [2] (setting [13]) and more than 256 µM in data set [3] (setting [14]). Also, the Activity result in data set [9] is “Non-toxic”; in data set [10], “Non-toxic”; in [11], 99.28%; in data set [12], 99.44%.
For the compound `Cc1cnc(NS(=O)(=O)c2ccc([N+](=O)[O-])cc2)s1`, the inhibition of growth at 100 µg/mL in data set [1] turned out to be 36.7%. In data set [2] (setting [13]), the IC50 was more than 256 µM.
Regarding `Cc1cc(NS(=O)(=O)c2ccc([N+](=O)[O-])cc2)no1`, the inhibition of growth at 100 µg/mL in data set [1] was found to be 85.6%. The IC50 is 126 µM in data set [2] (setting [13]) and more than 256 µM in data set [3] (setting [14]).
On to `O=S(=O)(Nc1ncccn1)c1ccc(Br)cc1`, for which the “growth inhibition (GI)” value in [1] was “inactive”. The half-inhibitory concentration (IC50) result in [2] and in data set [3] (j774) was “Not Active” each time.
With `O=[N+]([O-])c1ccc(S(=O)(=O)Nc2ccccn2)cc1`, the inhibition of growth at 100 µg/mL in data set [1] is 39.3%. Moreover, the half-inhibitory concentration (IC50) in [2] (setting [13]) is more than 256 µM.
Turning to `CS(=O)(=O)Nc1ncccn1`, the “growth inhibition (GI)” value in [1] is “inactive”. Also, the 50% inhibitory concentration (IC50) result in [2] and in data set [3] (j774) was “Not Active” in each case.
Consider `Cc1cnc(NS(=O)(=O)c2ccc(Cl)cc2)s1`, for which the inhibition of growth at 100 µg/mL in data set [1] was 74.5%. For the same compound, the IC50 in [2] (setting [13]) was more than 256 µM.
Taken in the same sequence, the figures for `O=S(=O)(Nc1ncccn1)c1ccccc1` were 20.3% and more than 256 µM.
As for `O=[N+]([O-])c1ccc(S(=O)(=O)Nc2ccc3c(c2)CCC3)cc1`, in [1], the inhibition of growth at 100 µg/mL amounted to 91.9%. Further, the half-maximal inhibitory concentration (IC50) in data set [2] (setting [13]) is less than 1 µM; in data set [3] (setting [14]), 61 µM.
For the compound `O=[N+]([O-])c1ccc(S(=O)(=O)Nc2ccc3[nH]ncc3c2)cc1`, in [1], the inhibition of growth at 100 µg/mL was determined as 88.2%. For the same compound, the 50% inhibitory concentration (IC50) in data set [2] (setting [13]) is 14.5 µM; in [3] (setting [14]), more than 256 µM.
As to `O=[N+]([O-])c1ccc(S(=O)(=O)Nc2ccncc2)cc1`, the inhibition of growth at 100 µg/mL in [1] was determined as 46.3%. Moreover, in [2] (setting [13]), the concentration for half-maximal inhibition (IC50) was more than 256 µM.
As to `O=S(=O)(Nc1ccc2c(c1)CCC2)c1ccc(Cl)cc1`, in data set [1], the inhibition of growth at 100 µg/mL was 49.9%. In data set [2] (setting [13]), the half-maximal inhibitory concentration (IC50) is more than 256 µM.
For the compound `Cc1cc(NS(=O)(=O)c2ccc(Cl)cc2)no1`, the inhibition of growth at 100 µg/mL in data set [1] is 15.7%. Also, in data set [2] (setting [13]), the IC50 was more than 256 µM.
Turning to `Cc1cc(C)nc(NS(=O)(=O)c2ccc(Cl)cc2)n1`, the inhibition of growth at 100 µg/mL in [1] amounted to 71.5%. In addition, the half-inhibitory concentration (IC50) is 224 µM in data set [2] (setting [13]) and more than 256 µM in data set [3] (setting [14]).
On to `O=S(=O)(Nc1ccc2c(c1)CCC2)c1ccccc1`, for which the inhibition of growth at 100 µg/mL in data set [1] is 45.3%. Besides, the half-maximal inhibitory concentration (IC50) in data set [2] (setting [13]) is more than 256 µM.
For `O=[N+]([O-])c1ccc(S(=O)(=O)Nc2cccnc2)cc1` the same measures were 35.7% and more than 256 µM.
Taken in the same sequence, the figures for `O=S(=O)(Nc1cnccn1)c1ccccc1` were 37% and more than 256 µM.
For the compound `O=[N+]([O-])c1ccccc1S(=O)(=O)Nc1ncccn1`, the inhibition of growth at 100 µg/mL in data set [1] turned out to be 40.6%. Moreover, the half-inhibitory concentration (IC50) in data set [2] (setting [13]) was more than 256 µM.
As to `Cc1cnc(NS(=O)(=O)c2ccccc2)s1`, in data set [1], the inhibition of growth at 100 µg/mL worked out at 69%. Further, the IC50 in data set [2] (setting [13]) was more than 256 µM.
For `Cc1cc(NS(=O)(=O)c2ccccc2)no1` the same measures were 17.9% and more than 256 µM.
Take `O=S(=O)(Nc1ncccn1)c1ccc(Cl)cc1`: the “growth inhibition (GI)” value in data set [1] was “inactive”. The IC50 result in data set [2] and in [3] (j774) was “Not Active” throughout.
With `Nc1ccc(S(=O)(=O)Nc2ncccn2)cc1` [SULFADIAZINE], the “growth inhibition (GI)” value in data set [1] was “inactive”. The IC50 entry in data set [2] and in data set [3] (j774) was “Not Active” in each case.
With `Cc1cc(NS(=O)(=O)c2ccc([N+](=O)[O-])cc2)n[nH]1`, the inhibition of growth at 100 µg/mL in [1] is 71.5%. Further, the IC50 is 164 µM in [2] (setting [13]) and more than 256 µM in [3] (setting [14]).
Take `O=[N+]([O-])c1cccc(S(=O)(=O)Nc2ncccn2)c1`: the “growth inhibition (GI)” value in data set [1] is “inactive”. Also, the half-maximal inhibitory concentration (IC50) entry in data set [2] and in [3] (j774) was “Not Active” throughout.
For `O=S(=O)(Nc1nccs1)c1ccc(Cl)cc1`, the inhibition of growth at 100 µg/mL in data set [1] was determined as 65%. In addition, the IC50 in data set [2] (setting [13]) is more than 256 µM.
For `O=S(=O)(Nc1cnccn1)c1ccc(Cl)cc1` the same measures were 25.3% and more than 256 µM.
Consider `O=S(=O)(Nc1ncccn1)c1ccc(F)cc1`, for which the “growth inhibition (GI)” value in data set [1] was “inactive”. For the same compound, the IC50 result in [2] and in [3] (j774) was “Not Active” in each case.
`COc1ccc(S(=O)(=O)Nc2ncccn2)cc1`: the inhibition of growth at 100 µg/mL in [1] was determined as 29.6%. For the same compound, in data set [2] (setting [13]), the half-maximal inhibitory concentration (IC50) was more than 256 µM.
Taken in the same sequence, the figures for `O=[N+]([O-])c1ccc(S(=O)(=O)Nc2nccs2)cc1` [PARA-NITROSULFATHIAZOLE] were 58.6% and more than 256 µM.
